{"source": "ChEMBL document CHEMBL1156410", "about": "“Design and synthesis of a combinatorial chemistry library of 7-acyl, 10-acyl, and 7,10-diacyl analogues of paclitaxel (taxol) using solid phase synthesis” (J Nat Prod, 2002)", "key": {"[1]": {"test": "Octanol-water partition coefficient, log P in 0.1 N aqueous HCl", "format": "physicochemical", "how_it_was_run": "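Compound partitioned between 1-octanol and 0.1 N aqueous HCl with vigorous shaking for 1 h.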"}, "A2780": {"tested_on": "A2780", "test": "Cytotoxicity against human A2780 cells", "format": "functional, cell-based"}, "[2]": {"test": "Induction of tubulin polymerization by DAPI fluorescence method", "details": "read-out: I50", "how_it_was_run": "(§1)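 Microplate assay in PMEG buffer (100 mM PIPES, 1 mM MgSO₄, 2 mM EGTA, 0.1 mM GTP, pH 6.9) containing ligand; DAPI final 10 µM, tubulin final 5 µM. Fluorescence followed at 37 °C, excitation 360/40 nm, emission 460/40 nm. Change in fluorescence normalized to the curve of 10 µM paclitaxel standard. Samples in duplicate, triplicate or quadruplicate; concentrations over 2 orders of magnitude tested.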"}, "[3]": {"test": "Induction of tubulin polymerization at 0.1 uM by DAPI fluorescence method relative to control", "how_it_was_run": "as §1"}, "[4]": {"test": "Induction of tubulin polymerization at 10 uM by DAPI fluorescence method relative to control", "how_it_was_run": "as §1"}, "[5]": {"test": "Induction of tubulin polymerization at 1 uM by DAPI fluorescence method relative to control", "how_it_was_run": "as §1"}}, "data": [{"smiles": "CC(=O)O[C@@]12CO[C@@H]1C[C@H](OC(=O)CN1CCN(c3ccccn3)CC1)[C@@]1(C)C(=O)[C@H](O)C3=C(C)[C@@H](OC(=O)[C@H](O)[C@@H](NC(=O)c4ccccc4)c4ccccc4)C[C@@](O)([C@@H](OC(=O)c4ccccc4)[C@H]21)C3(C)C", "values": [{"measurement": "logP", "setting": "[1]", "value": 0.155}, {"measurement": "IC50", "setting": "A2780", "value": 0.014, "unit": "µg/mL"}, {"measurement": "IC50", "setting": "[2]", "value": 1650, "unit": "nM"}]}, {"smiles": "CC(=O)O[C@@]12CO[C@@H]1C[C@H](OC(=O)CN1CCN(c3ccc(C(C)=O)cc3)CC1)[C@@]1(C)C(=O)[C@H](O)C3=C(C)[C@@H](OC(=O)[C@H](O)[C@@H](NC(=O)c4ccccc4)c4ccccc4)C[C@@](O)([C@@H](OC(=O)c4ccccc4)[C@H]21)C3(C)C", "values": [{"measurement": "IC50", "setting": "A2780", "value": 0.9, "unit": "µg/mL"}, {"measurement": "IC50", "setting": "[2]", "value": 4340, "unit": "nM"}]}, {"smiles": "CC(=O)O[C@@]12CO[C@@H]1C[C@H](OC(=O)CN1CCOCC1)[C@@]1(C)C(=O)[C@H](O)C3=C(C)[C@@H](OC(=O)[C@H](O)[C@@H](NC(=O)c4ccccc4)c4ccccc4)C[C@@](O)([C@@H](OC(=O)c4ccccc4)[C@H]21)C3(C)C", "values": [{"measurement": "IC50", "setting": "A2780", "value": 0.2, "unit": "µg/mL"}, {"measurement": "IC50", "setting": "[2]", "value": 1300, "unit": "nM"}]}, {"smiles": "CC(=O)O[C@H]1C(=O)[C@@]2(C)[C@H]([C@H](OC(=O)c3ccccc3)[C@]3(O)C[C@H](OC(=O)[C@H](O)[C@@H](NC(=O)c4ccccc4)c4ccccc4)C(C)=C1C3(C)C)[C@]1(OC(C)=O)CO[C@@H]1C[C@@H]2O", "note": "[PACLITAXEL]", "values": [{"measurement": "logP", "setting": "[1]", "value": 0.017}, {"measurement": "Activity", "setting": "[3]", "value": 2.3, "unit": "%"}, {"measurement": "IC50", "setting": "A2780", "value": 0.136, "unit": "µg/mL"}, {"measurement": "Activity", "setting": "[4]", "value": 100, "unit": "%"}, {"measurement": "Activity", "setting": "[5]", "value": 66, "unit": "%"}, {"measurement": "IC50", "setting": "[2]", "value": 550, "unit": "nM"}]}]}
